Laboratory results as given in ChEMBL document CHEMBL1141513, “Synthesis and evaluation of [123I] labeled iodovinyl amino acids syn-, anti-1-amino-3-[2-iodoethenyl]-cyclobutane-1-carboxylic acid, and 1-amino-3-iodomethylene-cyclobutane-1-carboxylic acid as potential SPECT brain tumor imaging agents” (Bioorg Med Chem Lett, 2008).

Assays:
Rattus norvegicus = organism: Rattus norvegicus; test: Ratio of drug uptake in tumor to brain in Fischer rat transplanted with rat 9L cells; format: ADME, organism-based
Summary of the method: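 Fischer rats with intracranial 9L gliosarcoma received [123I] tracer; tumor and brain radioactivity measured at 30, 60, 120 min p.i. (n=5 per time point) as %ID/g, ratio taken as tumor over brain uptake.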

[1] = Drug uptake in tumor cells in Fischer rat transplanted with rat 9L cells after 60 mins; format: ADME, Neoplasm; conditions: read-out: Drug uptake
Summary of the method: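 Fischer rats bearing intracranially implanted 9L gliosarcoma tumours received the [123I]-labelled amino acid by injection. Radioactivity in tumour and normal tissues was counted at 30, 60 and 120 min post-injection, with n=5 per time point. Values were expressed as percent injected dose per gram tissue (%ID/g).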

[2] = Drug uptake in tumor cells of Fischer rat brain transplanted with rat 9L cells; format: ADME, cell-based; conditions: read-out: Drug uptake
Summary of the method: (§1)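 [123I]-labelled amino acid given to Fischer rats bearing intracranially implanted 9L gliosarcoma; tumor and normal tissue radioactivity counted at 30, 60 and 120 min post injection, n=5 per time point; expressed as percent injected dose per gram tissue (%ID/g).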

9L [3] = test: Inhibition of drug uptake in rat 9L cells in presence of 10 mM BCH relative to control; format: cell-based
Summary of the method: (§2)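 9L rat gliosarcoma cells incubated with [123I] tracer in HBSS for 30 min at 37°C, with or without 10 mM BCH (L-type transport inhibitor) or MeAIB (A-type inhibitor); uptake expressed as %ID per 1×10^6 cells, inhibition relative to uninhibited controls; significance by 1-way ANOVA.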

9L [4] = test: Inhibition of drug uptake in rat 9L cells; format: cell-based; summary of the method: as §2
[5] = Drug uptake in normal brain tissue in Fischer rat transplanted with rat 9L cells; format: ADME, tissue-based; summary of the method: as §1
9L [6] = test: Inhibition of drug uptake in rat 9L cells in presence of 10 mM MeAIB relative to control; format: cell-based; summary of the method: as §2

SMILES	Ratio (Rattus norvegicus)	tissue uptake at 1 h [1] [%ID/g]	tissue uptake [2] [%ID/g]	Drug uptake (9L [3]) [%]	Drug uptake (9L [4]) [%ID]	tissue uptake [5] [%ID/g]	Activity (9L [6])
N[C@]1(C(=O)O)C[C@H](C[18F])C1	6.9	1.59	–	–	–	–	–
N[C@]1(C(=O)O)C[C@H](/C=C/[123I])C1	7.3	–	0.83	92.3	8.4	< 0.4	Not Active
NC1(C(=O)O)CC(=C[123I])C1 (configuration not stated)	4.7	–	0.83	92.3	8.4	< 0.4	–
N[C@]1(C(=O)O)C[C@@H](/C=C/[123I])C1	6.5	–	0.83	92.3	8.4	< 0.4	–
N[C@]1(C(=O)O)C[C@@H](C[18F])C1	8.9	2.5	–	–	–	–	–
N[C@]1(C(=O)O)C[C@@H]([18F])C1 [FLUCICLOVINE F18]	6.6	1.72	–	–	–	–	–
